pIC50: −log10 of the molar value.
Columns and labels:
[1] = molecular target: T1, Tyrosine-protein kinase JAK3 (Homo sapiens, UniProt P52333); assay: Inhibition of recombinant JAK3 using Poly (Glu,Ala,Tyr) as substrate after 2 hrs by luminescence assay
T1 sequence (P52333 whole entry): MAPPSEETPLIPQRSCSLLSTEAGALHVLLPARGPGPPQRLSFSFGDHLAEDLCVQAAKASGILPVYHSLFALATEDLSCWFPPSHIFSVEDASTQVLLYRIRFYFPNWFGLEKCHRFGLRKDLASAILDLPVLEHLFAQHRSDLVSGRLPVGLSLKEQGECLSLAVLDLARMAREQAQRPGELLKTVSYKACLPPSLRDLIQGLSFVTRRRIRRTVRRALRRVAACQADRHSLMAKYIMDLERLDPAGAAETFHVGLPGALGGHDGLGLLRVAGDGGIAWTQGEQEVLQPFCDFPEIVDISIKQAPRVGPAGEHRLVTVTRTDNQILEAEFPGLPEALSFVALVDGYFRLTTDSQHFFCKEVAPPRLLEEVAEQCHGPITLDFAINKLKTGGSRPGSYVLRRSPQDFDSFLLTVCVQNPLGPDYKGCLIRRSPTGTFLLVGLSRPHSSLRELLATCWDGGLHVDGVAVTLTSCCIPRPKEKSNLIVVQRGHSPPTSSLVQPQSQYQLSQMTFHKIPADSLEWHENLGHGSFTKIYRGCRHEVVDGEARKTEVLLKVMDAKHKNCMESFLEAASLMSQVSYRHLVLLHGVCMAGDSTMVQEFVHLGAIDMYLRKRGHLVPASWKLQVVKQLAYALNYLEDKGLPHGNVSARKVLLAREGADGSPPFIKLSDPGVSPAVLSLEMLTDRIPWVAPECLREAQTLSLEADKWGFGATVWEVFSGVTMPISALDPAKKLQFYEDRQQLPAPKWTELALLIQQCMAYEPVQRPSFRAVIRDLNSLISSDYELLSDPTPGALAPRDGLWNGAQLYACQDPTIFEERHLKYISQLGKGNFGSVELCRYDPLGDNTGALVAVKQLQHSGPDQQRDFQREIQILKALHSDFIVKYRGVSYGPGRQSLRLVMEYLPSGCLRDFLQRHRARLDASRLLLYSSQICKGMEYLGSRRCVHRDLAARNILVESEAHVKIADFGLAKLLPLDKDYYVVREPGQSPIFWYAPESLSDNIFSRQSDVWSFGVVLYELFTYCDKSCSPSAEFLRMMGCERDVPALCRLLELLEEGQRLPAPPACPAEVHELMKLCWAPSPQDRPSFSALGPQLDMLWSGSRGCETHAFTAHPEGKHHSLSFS

[2] = molecular target: T2, Receptor-type tyrosine-protein kinase FLT3 (Homo sapiens, UniProt P36888); assay: Inhibition of recombinant FLT3 using Poly (Glu,Tyr) as substrate after 2 hrs by luminescence assay
T2 sequence (P36888 whole entry): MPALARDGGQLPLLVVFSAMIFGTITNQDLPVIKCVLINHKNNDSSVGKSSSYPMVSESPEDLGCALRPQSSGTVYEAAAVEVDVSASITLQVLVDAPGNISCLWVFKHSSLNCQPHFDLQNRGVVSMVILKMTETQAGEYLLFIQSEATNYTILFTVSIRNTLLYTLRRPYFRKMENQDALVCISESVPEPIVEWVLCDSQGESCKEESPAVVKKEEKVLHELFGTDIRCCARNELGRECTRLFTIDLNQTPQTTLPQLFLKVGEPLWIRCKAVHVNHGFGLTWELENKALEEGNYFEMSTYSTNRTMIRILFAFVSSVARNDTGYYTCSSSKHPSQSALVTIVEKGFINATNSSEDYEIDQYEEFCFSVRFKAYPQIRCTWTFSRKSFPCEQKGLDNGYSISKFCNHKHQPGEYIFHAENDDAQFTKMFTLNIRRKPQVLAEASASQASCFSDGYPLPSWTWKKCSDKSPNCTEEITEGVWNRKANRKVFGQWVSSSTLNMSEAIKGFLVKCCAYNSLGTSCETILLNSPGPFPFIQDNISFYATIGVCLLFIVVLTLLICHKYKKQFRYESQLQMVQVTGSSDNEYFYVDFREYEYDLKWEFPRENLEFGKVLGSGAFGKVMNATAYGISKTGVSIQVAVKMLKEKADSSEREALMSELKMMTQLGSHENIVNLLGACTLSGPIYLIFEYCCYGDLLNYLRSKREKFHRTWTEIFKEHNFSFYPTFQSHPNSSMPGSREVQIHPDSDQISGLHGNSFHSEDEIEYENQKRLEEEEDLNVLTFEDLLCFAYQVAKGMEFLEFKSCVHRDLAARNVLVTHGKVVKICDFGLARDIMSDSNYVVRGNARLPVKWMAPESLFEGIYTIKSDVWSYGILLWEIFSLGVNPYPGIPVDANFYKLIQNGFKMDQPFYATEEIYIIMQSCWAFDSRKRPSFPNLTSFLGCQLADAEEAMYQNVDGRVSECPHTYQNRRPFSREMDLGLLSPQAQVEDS

[3] = molecular target: Tyrosine-protein kinase JAK2 (Homo sapiens, UniProt O60674); assay: Inhibition of recombinant JAK2 using Poly (Glu,Ala,Tyr) as substrate after 2 hrs by luminescence assay
Chain of Tyrosine-protein kinase JAK2 (O60674 whole entry): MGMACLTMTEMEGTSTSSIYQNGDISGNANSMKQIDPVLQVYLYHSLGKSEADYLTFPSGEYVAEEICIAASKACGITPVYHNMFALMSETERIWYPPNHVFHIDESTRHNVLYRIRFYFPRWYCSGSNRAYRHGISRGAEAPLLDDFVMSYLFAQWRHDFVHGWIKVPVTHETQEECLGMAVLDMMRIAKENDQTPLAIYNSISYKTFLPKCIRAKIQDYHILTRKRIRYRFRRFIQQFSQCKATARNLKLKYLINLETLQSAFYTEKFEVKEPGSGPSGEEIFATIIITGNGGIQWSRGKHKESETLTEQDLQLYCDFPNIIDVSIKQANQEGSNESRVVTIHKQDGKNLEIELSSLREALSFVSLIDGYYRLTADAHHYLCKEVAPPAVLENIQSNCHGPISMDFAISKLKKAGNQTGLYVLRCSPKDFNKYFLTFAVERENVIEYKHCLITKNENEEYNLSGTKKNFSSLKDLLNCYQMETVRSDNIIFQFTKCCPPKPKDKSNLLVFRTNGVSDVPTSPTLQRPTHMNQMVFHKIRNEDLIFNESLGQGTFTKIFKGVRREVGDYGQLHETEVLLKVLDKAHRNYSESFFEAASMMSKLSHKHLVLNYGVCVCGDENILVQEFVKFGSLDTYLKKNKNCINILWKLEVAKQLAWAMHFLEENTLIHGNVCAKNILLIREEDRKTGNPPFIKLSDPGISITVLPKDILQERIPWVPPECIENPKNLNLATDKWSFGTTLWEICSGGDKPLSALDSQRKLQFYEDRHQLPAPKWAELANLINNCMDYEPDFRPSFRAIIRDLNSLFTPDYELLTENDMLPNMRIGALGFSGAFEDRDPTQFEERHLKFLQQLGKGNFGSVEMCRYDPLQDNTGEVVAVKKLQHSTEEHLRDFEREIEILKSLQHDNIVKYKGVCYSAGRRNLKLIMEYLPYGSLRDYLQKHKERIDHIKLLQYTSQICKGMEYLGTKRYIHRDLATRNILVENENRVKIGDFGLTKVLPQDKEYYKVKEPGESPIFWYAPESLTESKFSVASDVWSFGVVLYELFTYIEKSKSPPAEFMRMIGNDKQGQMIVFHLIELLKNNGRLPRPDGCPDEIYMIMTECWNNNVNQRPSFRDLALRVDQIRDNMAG

[4] = in vitro; details: PAMPA
[5] = Antiproliferative activity against mouse BA/F3 cells harboring JAK2 V617F mutation assessed as cell viability after 48 hrs by Cell titer Glo assay; assay type: functional; details: BaF3, 48 h
[6] = molecular target: Cyclin-dependent kinase 2/cyclin A (Homo sapiens, UniProt P24941); assay: Inhibition of recombinant CDK2/Cyclin A using RbinG as substrate after 2 hrs by luminescence assay; assay type: protein-complex assay
[7] = in vitro; details: human, liver microsomes
[8] = tested on: MV4-11; assay: Antiproliferative activity against human MV4-11 cells harboring FLT3 […] mutant assessed as cell viability after 48 hrs by Cell titer Glo assay; assay type: functional; details: MV4-11, 48 h
[9] = in vitro; details: mouse, liver microsomes
[10] = molecular target: Cytochrome P450 2D6 (Homo sapiens, UniProt P10635)
Chain of Cytochrome P450 2D6 (P10635 whole entry): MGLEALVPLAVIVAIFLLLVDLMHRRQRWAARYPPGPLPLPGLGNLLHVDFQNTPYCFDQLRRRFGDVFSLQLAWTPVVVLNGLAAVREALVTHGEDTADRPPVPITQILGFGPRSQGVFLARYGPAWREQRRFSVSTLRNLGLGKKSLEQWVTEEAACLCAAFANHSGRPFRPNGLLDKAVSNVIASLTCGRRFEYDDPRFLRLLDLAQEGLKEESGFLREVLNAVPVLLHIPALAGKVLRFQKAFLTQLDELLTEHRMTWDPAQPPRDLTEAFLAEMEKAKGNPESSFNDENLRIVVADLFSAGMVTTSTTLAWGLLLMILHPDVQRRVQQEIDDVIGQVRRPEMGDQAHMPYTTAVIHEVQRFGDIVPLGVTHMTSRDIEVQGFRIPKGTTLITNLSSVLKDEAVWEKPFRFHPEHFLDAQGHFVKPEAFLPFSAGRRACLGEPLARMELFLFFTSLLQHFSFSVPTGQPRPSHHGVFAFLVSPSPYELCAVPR

[11] = molecular target: Non-receptor tyrosine-protein kinase TYK2 (Homo sapiens, UniProt P29597); assay: Inhibition of recombinant TYK2
Chain of Non-receptor tyrosine-protein kinase TYK2 (P29597 whole entry): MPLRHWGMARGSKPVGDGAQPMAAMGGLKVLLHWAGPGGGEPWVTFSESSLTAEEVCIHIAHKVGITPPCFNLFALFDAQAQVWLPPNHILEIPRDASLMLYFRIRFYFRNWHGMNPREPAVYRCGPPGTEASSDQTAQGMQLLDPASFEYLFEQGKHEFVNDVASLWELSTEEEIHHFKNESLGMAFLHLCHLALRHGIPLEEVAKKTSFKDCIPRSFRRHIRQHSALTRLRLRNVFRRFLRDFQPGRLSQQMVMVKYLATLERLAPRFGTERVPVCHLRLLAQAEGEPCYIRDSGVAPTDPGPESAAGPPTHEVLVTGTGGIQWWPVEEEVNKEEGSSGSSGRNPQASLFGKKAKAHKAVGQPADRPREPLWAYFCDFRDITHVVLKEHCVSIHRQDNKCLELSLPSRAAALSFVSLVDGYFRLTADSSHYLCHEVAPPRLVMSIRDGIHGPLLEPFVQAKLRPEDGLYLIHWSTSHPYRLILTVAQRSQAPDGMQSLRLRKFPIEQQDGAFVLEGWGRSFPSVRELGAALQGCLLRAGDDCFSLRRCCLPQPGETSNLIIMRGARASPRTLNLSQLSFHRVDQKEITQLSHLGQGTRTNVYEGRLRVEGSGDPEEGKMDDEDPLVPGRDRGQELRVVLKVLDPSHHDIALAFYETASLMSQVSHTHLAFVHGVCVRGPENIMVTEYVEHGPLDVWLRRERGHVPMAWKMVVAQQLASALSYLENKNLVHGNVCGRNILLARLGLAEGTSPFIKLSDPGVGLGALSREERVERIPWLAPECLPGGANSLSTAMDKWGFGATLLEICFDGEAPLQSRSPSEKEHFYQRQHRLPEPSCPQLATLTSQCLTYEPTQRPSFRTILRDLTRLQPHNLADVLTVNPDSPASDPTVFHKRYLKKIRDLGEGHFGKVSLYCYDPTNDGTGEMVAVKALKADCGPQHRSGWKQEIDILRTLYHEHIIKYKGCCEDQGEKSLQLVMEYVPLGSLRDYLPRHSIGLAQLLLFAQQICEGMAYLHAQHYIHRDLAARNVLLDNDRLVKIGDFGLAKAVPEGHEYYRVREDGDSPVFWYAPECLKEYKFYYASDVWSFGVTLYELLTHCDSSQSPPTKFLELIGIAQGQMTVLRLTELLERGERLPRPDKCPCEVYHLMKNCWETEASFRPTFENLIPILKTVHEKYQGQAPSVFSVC

[12] = molecular target: Tyrosine-protein kinase JAK1 (Homo sapiens, UniProt P23458); assay: Inhibition of recombinant JAK1 using Poly (Glu,Ala,Tyr) as substrate after 2 hrs by luminescence assay
Chain of Tyrosine-protein kinase JAK1 (P23458 whole entry): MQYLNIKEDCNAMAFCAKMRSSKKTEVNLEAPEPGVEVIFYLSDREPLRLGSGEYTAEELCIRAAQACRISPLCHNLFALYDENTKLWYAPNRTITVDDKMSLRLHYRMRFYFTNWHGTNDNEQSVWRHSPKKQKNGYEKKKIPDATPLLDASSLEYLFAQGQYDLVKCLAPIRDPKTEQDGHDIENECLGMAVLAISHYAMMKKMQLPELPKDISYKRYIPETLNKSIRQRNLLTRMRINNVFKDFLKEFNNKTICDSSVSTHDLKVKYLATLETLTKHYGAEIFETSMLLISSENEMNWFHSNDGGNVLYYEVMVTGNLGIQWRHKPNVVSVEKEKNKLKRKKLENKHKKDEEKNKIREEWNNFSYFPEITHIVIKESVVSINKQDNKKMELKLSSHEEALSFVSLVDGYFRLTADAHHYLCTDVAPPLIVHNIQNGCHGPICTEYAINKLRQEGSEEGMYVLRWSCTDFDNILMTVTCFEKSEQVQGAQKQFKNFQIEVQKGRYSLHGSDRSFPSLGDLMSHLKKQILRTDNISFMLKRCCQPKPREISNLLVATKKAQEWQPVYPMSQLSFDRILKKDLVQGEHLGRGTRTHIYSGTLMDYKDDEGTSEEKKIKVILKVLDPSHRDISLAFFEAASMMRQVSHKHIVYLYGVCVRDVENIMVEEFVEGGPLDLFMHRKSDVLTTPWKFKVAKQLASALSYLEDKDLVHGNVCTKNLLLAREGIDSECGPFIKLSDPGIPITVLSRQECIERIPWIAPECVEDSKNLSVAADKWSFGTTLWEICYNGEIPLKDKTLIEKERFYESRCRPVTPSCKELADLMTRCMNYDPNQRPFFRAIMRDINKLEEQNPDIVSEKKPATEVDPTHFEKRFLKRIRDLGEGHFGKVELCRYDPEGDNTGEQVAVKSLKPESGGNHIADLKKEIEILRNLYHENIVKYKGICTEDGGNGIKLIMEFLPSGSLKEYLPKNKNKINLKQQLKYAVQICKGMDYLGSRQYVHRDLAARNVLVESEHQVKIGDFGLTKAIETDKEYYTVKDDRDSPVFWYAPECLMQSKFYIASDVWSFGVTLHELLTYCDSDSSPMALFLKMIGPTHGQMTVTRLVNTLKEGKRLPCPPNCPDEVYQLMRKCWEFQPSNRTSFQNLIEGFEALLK
How it was run: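 Luciferase-coupled ATP-depletion luminescence assay in 50 mM Hepes pH 7.5 with MgCl₂, MnCl₂, BGP, DTT and orthovanadate, 2 h at room temperature. Conditions per target: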

[13] = molecular target: Cytochrome P450 3A4 (Homo sapiens, UniProt P08684)
Chain of Cytochrome P450 3A4 (P08684 whole entry): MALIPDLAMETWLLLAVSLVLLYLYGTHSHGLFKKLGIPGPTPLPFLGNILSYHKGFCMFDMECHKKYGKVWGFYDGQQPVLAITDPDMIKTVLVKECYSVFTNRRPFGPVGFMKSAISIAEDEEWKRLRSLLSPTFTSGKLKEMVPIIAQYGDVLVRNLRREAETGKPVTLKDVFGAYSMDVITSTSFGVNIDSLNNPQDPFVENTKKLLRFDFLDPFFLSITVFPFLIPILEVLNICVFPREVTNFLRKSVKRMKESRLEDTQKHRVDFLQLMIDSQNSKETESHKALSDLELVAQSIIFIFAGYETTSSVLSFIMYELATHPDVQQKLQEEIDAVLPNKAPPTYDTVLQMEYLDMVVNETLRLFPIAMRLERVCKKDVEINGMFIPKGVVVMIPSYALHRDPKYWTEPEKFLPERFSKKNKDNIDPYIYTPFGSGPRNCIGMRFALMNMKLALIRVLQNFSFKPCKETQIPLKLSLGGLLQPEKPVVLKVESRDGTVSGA

[14] = physchem; details: phosphate buffer saline, pH 7

pIC50 [1] | pIC50 [2] | pIC50 [3] | Papp at 5 h, 1 µM [4] | pIC50 [6] | half-life at 5 µM [7] | GI50 [8] | half-life at 5 µM [9] | pIC50 [10] | pIC50 [11] | pIC50 [12] | pIC50 [13] | solubility [14] | SMILES | GI50 [5]
6.21 | 7.54 | 7.62 | 15.8 ×10⁻⁶ cm/s | 5.33 | 44 min | 0.037 µM | 16 min | < 5.00 | 7.10 | 5.46 | 5.55 | 147 µg/mL | CCN(CC)CCOc1ccc2cc1COCC=CCOCc1cccc(c1)-c1ccnc(n1)N2 (mixture of isomers) | 0.15 µM
6.12 | 7.59 | 7.82 | 3.93 ×10⁻⁶ cm/s | 5.57 | > 60 min |  | 11 min | < 5.00 | 7.08 | 6.02 | 6.43 |  | C1=CCOCc2cc(ccc2OCCN2CCCCC2)Nc2nccc(n2)-c2cccc(c2)COC1 (mixture of isomers) | 0.16 µM
7.05 | 7.72 | 8.15 |  |  | > 60 min | 0.051 µM | 40 min |  | 7.24 | 6.00 |  |  | Cc1cnc2nc1-c1cccc(c1)COCC=CCOCc1cc(ccc1OCCN1CCCC1)N2 | 0.18 µM
6.05 | 7.04 | 7.72 | 10.1 ×10⁻⁶ cm/s | < 5.00 | > 60 min | 0.085 µM | 29 min | < 5.00 | 6.74 | < 5.00 | < 5.00 | 60.8 µg/mL | COc1ccc2cc1COCC=CCOCc1cc(ccc1OCCN1CCCC1)Nc1nccc-2n1 (mixture of isomers) | 0.1 µM
